In series [1] the target is T1, Ectonucleoside triphosphate diphosphohydrolase 3 (Homo sapiens, UniProt O75355).
T1 sequence (O75355 whole entry): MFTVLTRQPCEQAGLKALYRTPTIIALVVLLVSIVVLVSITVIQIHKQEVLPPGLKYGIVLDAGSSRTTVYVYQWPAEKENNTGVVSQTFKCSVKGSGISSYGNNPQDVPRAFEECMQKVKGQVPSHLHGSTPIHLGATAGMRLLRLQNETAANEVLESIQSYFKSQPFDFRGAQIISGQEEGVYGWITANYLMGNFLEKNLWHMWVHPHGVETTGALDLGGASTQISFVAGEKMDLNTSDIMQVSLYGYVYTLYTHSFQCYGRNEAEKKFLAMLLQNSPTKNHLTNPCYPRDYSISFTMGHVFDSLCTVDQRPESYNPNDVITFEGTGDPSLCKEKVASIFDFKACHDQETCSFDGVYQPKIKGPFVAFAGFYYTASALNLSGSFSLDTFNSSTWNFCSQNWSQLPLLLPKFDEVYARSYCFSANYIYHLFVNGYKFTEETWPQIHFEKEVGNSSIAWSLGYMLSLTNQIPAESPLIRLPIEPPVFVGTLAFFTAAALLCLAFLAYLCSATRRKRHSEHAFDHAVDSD
Description: Inhibition of human NTPDase-3 expressed in CHO-K1 cells in presence of DNA/LTX mixture. Type of series: cell-based. The gist of the method:
(§1)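 CHO-K1 cells transfected overnight (Lipofectamine LTX) with NTPDase2, 3 or 8 plasmid, then harvested into HEPES pH 7.4 buffer. 10,000 cells/well, 2% DMSO, 16-point 1:3 compound dilutions (final 10–0 μM), 1 h preincubation at 37 °C. ATP added at 25 (NTPDase2), 15 (NTPDase3) or 30 μM (NTPDase8), 50 min at 37 °C. Phosphate read with PiColorLock Gold at 620 nm.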

The nature of series [2]: Half life in Sprague-Dawley rat at 0.25 to 0.5 mg/kg, iv measured up to 24 hrs by LC-MS/MS analysis. It is filed as ADME, organism-based. Conditions: in vivo, dose 0.25-0.5 mg/kg. The method, boiled down: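 Male SD rats (0.27–0.30 kg), acclimated. Single IV bolus via femoral vein at 0.25 or 0.5 mg/kg in 31.6% DMA/36.8% ethanol/31.6% PEG. Jugular blood at predose, 5, 15, 30 min, 1, 2, 4, 6, 8, 24 h, collected into K2-EDTA; plasma spun at 4 °C, stored −80 °C until analysis.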

The target in series [3] is 5'-nucleotidase (Homo sapiens, UniProt P21589). Description: Inhibition of CD73 in human SK-OV-3 cells incubated for 60 mins before addition of AMP and further incubated for 60 mins by colorimetric assay. Type of series: cell-based.
Chain of 5'-nucleotidase (Homo sapiens, UniProt P21589) (P21589 whole entry): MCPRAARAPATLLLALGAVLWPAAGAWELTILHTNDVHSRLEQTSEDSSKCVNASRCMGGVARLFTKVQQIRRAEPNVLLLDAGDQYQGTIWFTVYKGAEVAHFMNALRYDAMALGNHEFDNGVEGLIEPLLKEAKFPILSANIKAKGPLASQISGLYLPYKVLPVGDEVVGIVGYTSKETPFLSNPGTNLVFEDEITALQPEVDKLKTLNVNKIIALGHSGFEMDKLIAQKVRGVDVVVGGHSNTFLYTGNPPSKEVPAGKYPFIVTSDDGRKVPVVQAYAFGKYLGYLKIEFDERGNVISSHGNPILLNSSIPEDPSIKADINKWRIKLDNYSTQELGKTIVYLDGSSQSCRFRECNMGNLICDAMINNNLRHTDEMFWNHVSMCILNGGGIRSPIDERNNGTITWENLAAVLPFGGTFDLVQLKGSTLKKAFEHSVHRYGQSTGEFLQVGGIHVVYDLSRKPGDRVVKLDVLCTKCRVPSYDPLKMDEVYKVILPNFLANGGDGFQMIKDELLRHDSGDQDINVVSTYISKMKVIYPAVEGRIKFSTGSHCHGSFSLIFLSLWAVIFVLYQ
The nature of series [4]: Stability in rat hepatocytes. It is filed as ADME, cell-based, Hepatocyte.
Series [5] deals with T2, 5'-nucleotidase (Mus musculus, UniProt Q61503).
T2 sequence (Q61503 whole entry): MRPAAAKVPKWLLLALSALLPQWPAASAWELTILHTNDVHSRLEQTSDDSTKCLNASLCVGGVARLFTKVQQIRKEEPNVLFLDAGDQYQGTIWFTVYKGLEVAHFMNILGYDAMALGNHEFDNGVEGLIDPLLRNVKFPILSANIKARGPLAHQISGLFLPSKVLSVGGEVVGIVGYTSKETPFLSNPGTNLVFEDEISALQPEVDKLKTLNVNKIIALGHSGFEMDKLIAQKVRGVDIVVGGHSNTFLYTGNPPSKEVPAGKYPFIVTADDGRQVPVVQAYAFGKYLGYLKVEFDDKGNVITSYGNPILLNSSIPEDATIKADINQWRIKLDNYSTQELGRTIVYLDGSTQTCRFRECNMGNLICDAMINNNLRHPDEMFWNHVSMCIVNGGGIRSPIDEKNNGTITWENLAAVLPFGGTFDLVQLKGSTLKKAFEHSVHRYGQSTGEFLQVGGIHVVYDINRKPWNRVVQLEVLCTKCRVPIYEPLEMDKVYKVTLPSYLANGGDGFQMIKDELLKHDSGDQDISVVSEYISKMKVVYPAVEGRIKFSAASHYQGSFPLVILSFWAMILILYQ
Description: Inhibition of mouse CD73 expressed in CHO cells incubated for 60 mins before addition of AMP and further incubated for 60 mins by colorimetric assay. Type of series: cell-based.

Series [6] addresses T3, Ectonucleoside triphosphate diphosphohydrolase 2 (Homo sapiens, UniProt Q9Y5L3).
T3 sequence (Q9Y5L3 whole entry): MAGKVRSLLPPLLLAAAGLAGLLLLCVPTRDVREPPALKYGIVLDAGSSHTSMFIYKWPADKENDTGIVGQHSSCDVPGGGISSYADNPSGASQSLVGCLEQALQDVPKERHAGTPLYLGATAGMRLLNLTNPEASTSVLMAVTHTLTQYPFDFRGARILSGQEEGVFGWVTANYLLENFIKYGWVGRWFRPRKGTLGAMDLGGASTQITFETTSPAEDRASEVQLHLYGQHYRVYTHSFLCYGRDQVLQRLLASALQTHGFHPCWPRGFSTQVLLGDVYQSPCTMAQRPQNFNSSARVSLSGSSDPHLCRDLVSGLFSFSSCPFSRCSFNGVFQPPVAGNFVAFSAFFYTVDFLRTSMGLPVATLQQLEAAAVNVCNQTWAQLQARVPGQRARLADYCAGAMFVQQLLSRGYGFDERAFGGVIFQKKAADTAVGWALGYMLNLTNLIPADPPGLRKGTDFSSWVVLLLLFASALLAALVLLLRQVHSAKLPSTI
Kind of series: Inhibition of human NTPDase-2 expressed in CHO-K1 cells in presence of DNA/LTX mixture. It is filed as cell-based. The gist of the method: as §1

Series [7] has as its target T4, Ectonucleoside triphosphate diphosphohydrolase 8 (Homo sapiens, UniProt Q5MY95).
T4 sequence (Q5MY95 whole entry): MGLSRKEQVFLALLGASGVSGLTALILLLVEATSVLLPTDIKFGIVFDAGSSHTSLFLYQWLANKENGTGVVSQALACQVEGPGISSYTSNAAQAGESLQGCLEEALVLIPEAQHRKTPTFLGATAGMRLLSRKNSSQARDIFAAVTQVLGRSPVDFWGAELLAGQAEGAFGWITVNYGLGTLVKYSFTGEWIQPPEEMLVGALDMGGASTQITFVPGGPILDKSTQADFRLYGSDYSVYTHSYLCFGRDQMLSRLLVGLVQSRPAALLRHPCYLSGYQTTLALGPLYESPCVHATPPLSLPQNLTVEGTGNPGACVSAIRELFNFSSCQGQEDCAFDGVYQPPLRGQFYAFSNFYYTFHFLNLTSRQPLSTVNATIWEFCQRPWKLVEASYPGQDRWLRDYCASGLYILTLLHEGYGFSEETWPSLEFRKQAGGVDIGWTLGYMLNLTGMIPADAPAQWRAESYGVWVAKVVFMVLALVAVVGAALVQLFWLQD
Kind of series: Inhibition of human NTPDase-8 expressed in CHO-K1 cells in presence of DNA/LTX mixture. Type of series: cell-based. The method, boiled down: as §1

Series [8] can be described thus: Stability in human hepatocytes. Type of series: ADME, cell-based, Hepatocyte.

Some results are limits rather than exact numbers.

Broadly, the IC50 is the midpoint of a concentration-inhibition curve. As a reminder, the half-life is the time needed for the level to fall by half in the phase considered.

Regarding `O=P(O)(O)COC[C@H]1O[C@@H](n2ncc3c(NC4CCCC4)nc(Cl)nc32)[C@H](O)[C@@H]1O`, the IC50 in series [1] was over 10000 nM; at 5'-nucleotidase [3], 0.55 nM; at 5'-nucleotidase [5], 13 nM; in series [6] it was over 10000 nM; in series [7], over 10000 nM. Moreover, the half-life in series [2] is 1.2 h. In addition, the Stabilty result in series [4] and in series [8] was “Stable” in each case.

The values above are taken from ChEMBL document CHEMBL4765491, “Discovery of Potent and Selective Methylenephosphonic Acid CD73 Inhibitors” (J Med Chem, 2021).
